ChEMBL document CHEMBL5032509, “Design of a Stable Cyclic Peptide Analgesic Derived from Sunflower Seeds that Targets the κ-Opioid Receptor for the Treatment of Chronic Abdominal Pain” (J Med Chem, 2021)
The source made the active and inactive calls. The calls are words filed in the database; no cut-off is given here. Bridge positions count the residues as written; N and C are the ends. Square brackets hold non-standard residues; d marks the D form. Peptide text beside a SMILES is read from it. dNle = CCCC[C@@H](N)C(=O)O

Legend:
[1] = Stability of the compound in simulated gastric fluid at pH 1.2 assessed as drug degradation by UPLC-UV analysis; format: ADME
Method in brief: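 Peptide stock (2 mM in water) diluted 5:95 into USP simulated gastric fluid, pepsin added after adjusting to pH 1.2, incubated at 37 °C. Aliquots taken at 0, 15, 30 min and 1, 3, 6 h, quenched in ice-cold methanol. Data fitted to exponential decay for half-life.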

[2] = target: Kappa-type opioid receptor (Mus musculus) (UniProt P33534); experiment: Agonist activity at mouse KOR expressed in HEK293 cell assessed as maximal inhibition of cAMP concentration incubated for 1 hrs by time-resolved fluorescence resonance energy transfer assay relative to control; format: functional, cell-based; settings: filed as agonist
Chain of Kappa-type opioid receptor (Mus musculus) (P33534 whole entry): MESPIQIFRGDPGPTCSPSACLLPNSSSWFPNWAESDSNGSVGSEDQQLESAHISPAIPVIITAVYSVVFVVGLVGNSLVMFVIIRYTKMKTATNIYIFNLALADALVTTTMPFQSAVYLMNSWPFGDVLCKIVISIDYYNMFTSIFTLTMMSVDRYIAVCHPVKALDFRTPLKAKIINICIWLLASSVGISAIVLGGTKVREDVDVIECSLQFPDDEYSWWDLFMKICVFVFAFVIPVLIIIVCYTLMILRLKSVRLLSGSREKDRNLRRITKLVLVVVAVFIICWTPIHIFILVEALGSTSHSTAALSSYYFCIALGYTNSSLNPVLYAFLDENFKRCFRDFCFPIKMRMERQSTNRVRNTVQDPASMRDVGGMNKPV
Method in brief: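 HEK293 cells stably expressing mouse KOR, 2000 cells/well, exposed to log-spaced peptide concentrations with forskolin (10 µM final) for 30 min at 37 °C. Eu-cryptate cAMP and d2-labelled anti-cAMP antibody then added for 1 h at room temperature. HTRF read as the 665/620 nm ratio, in triplicate. Three-parameter fit with bottom fixed at zero and slope one gives EC50 and Emax. Normalised to the highest dyn A 1–13 concentration (100%).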

[3] = target: T1, Kappa-type opioid receptor (Mus musculus, UniProt P33534); experiment: Displacement of [3H]-diprenorphine from mouse KOR expressed in HEK293 cell membranes by radioligand binding assay relative to control; parameters: species or system Cell membrane
T1 sequence (P33534 whole entry): as above
Method in brief: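 Membranes from HEK293 cells stably expressing mouse KOR (7 µg/assay). Filtered onto PEI-soaked GF/C filters. Specific binding = total minus nonspecific, normalized to binding without peptide. […]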

[4] = target: T1, Kappa-type opioid receptor; experiment: Agonist activity at mouse KOR expressed in HEK293 cell assessed as inhibition of cAMP concentration incubated for 1 hrs by time-resolved fluorescence resonance energy transfer assay; format: functional, cell-based
Method in brief: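 HEK293 cells stably expressing mouse KOR, 2000 cells/well, exposed to log-spaced peptide concentrations with forskolin (10 µM final) for 30 min at 37 °C. Eu-cryptate cAMP and d2-labelled anti-cAMP antibody then added for 1 h at room temperature. Three-parameter fit with bottom fixed at zero and slope one gives EC50 and Emax. Normalised to the highest dyn A 1–13 concentration (100%).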

Mus musculus [5] = species: Mus musculus; experiment: Analgesic activity in chronic visceral hypersensitivity-induced chronic abdominal pain mouse model assessed as reduction in colonic nociceptor mechano-sensitivity at 0.1 uM measured at 5 mins by Von Frey filament assay; format: functional
Method in brief: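 Ex vivo colon with attached splanchnic nerves from male C57BL/6J mice, 28 days after DNBS-induced colitis. Colon superfused with carbogen-gassed modified Krebs at 34 °C. Single-unit extracellular recordings of nociceptor firing to 2 g von Frey filament stimulation, repeated after 5 min drug application via a metal ring over the receptive field.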

Mus musculus [6] = experiment: Effect on healthy mouse assessed as visceromotor response measured at different colorectal distention pressure at 10 uM intra-colonic administration as enema by electromyography; format: ADME, organism-based; settings: in vivo, other
Method in brief: (§1)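 Healthy or CVH (DNBS 6 mg in 30% ethanol enema, 28 d recovery) female mice. Under brief isoflurane, 100 µL enema of saline vehicle or peptide (10 µM). EMG from abdominal muscle electrodes during balloon CRD at 20, 40, 50, 60 and 80 mmHg (20 s each), run 10–30 min after dosing. Rectified, integrated AUC; mean ± SEM.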

[7] = target: Kappa-type opioid receptor (Mus musculus) (UniProt P33534); experiment: Displacement of [3H]-diprenorphine from mouse KOR expressed in HEK293 cell membranes at 10 uM by two-point binding assay; settings: Cell membrane, filed as agonist
Method in brief: (§2)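 Two-point competition at 10 µM and 100 nM peptide. Membranes (7 µg) from HEK293 cells stably expressing mouse KOR incubated with [3H]-diprenorphine (1 nM final) for 1 h at 37 °C in 50 mM Tris–HCl pH 7.4, 10 mM MgCl2, 0.1% BSA. Stopped by filtration onto PEI-soaked GF/C filters. Nonspecific binding subtracted; normalised to specific binding without peptide; mean ± SD.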

[8] = Toxicity in mouse assessed as […] by measuring jump response in mouse at 5 mg/kg, ip measured at 60 mins by […]; format: organism-based; settings: in vivo, 1 h
Method in brief: (§3)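 Male C57BL/6N mice given 5 mg/kg i.p. in saline (vehicle 0.9% NaCl). Jump-flinch test 60 min post-injection: 1 min exploration, then 1 s foot shocks every 30 s at six intensities. Intensity at first flinch, vocalization and jump recorded. Mean ± SEM, one-way ANOVA with Fisher's LSD, N = 8–12/group.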

[9] = Toxicity in mouse assessed as […] by measuring flinch response in mouse at 5 mg/kg, ip measured at 60 mins by […]; format: organism-based; settings: in vivo, 1 h; method in brief: as §3
Mu-type opioid receptor = Mu-type opioid receptor (Mus musculus, UniProt P42866); experiment: Displacement of [3H]-diprenorphine from mouse MOR expressed in HEK293 cell membranes by radioligand binding assay relative to control; parameters: species or system Cell membrane
Chain of Mu-type opioid receptor (P42866 whole entry): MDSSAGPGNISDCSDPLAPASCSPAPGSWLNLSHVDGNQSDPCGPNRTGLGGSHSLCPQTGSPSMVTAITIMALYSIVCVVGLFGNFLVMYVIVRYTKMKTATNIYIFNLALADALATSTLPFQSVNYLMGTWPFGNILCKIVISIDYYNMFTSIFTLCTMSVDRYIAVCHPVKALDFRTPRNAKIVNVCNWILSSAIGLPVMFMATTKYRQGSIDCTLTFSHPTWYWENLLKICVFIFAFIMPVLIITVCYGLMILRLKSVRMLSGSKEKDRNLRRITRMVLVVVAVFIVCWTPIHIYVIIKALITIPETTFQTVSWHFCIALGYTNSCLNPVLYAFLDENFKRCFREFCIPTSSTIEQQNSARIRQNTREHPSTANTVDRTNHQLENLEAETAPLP
Method in brief: (§4)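 Membranes from HEK293 cells stably expressing mouse DOR (20 µg/assay) or MOR (50 µg/assay). Incubated with 1 nM final [3H]-diprenorphine in 50 mM Tris–HCl pH 7.4, 10 mM MgCl2, 0.1% BSA for 1 h at 37 °C, in duplicate. Stopped by filtration onto PEI-soaked GF/C filters. Specific binding = total minus nonspecific, normalized to specific binding without peptide; n = 2.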

[10] = Toxicity in mouse assessed as motor coordination by measuring latency to fall in mouse at 5 mg/kg, ip measured at 45 mins by rotarod test; format: organism-based; settings: in vivo, 0.75 h
Method in brief: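 Male C57BL/6N mice (8 weeks) given 5 mg/kg i.p. in saline (10 µL/g); vehicle 0.9% NaCl. After habituation, drum accelerated from 4 to 40 rpm. Three trials 15 min apart, starting 45 min post-injection; latency to fall averaged. Mean ± SEM, one-way ANOVA with Fisher's LSD, N = 8–12/group.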

Mus musculus [11] = experiment: Reduction in visceromotor response in chronic visceral hypersensitivity-induced chronic abdominal pain mouse model measured at different colorectal distention pressure at 10 uM intra-colonic administration as enema by electromyography; format: functional, organism-based; method in brief: as §1
[12] = target: Delta-type opioid receptor (Mus musculus, UniProt P32300); experiment: Displacement of [3H]-diprenorphine from mouse DOR expressed in HEK293 cell membranes by radioligand binding assay relative to control; parameters: species or system Cell membrane; method in brief: as §4
Chain of Delta-type opioid receptor (P32300 whole entry): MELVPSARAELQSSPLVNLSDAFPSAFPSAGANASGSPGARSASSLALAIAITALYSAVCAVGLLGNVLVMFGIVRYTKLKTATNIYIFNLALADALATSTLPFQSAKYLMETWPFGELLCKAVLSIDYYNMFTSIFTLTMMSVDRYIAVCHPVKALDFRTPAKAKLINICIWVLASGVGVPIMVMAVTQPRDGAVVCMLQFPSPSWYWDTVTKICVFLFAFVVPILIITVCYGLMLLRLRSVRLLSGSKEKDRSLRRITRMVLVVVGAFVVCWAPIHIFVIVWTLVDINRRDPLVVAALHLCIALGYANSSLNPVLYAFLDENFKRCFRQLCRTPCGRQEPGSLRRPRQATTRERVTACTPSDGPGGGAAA

[13] = target: T1, Kappa-type opioid receptor; experiment: Agonist activity at EGFP-tagged mouse KOR expressed in HEK293 cells co-expressing beta-arrestin2 nano-luciferase assessed as beta-arrestin2 recruitment for 5 mins by BRET assay; format: functional, cell-based
Method in brief: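 HEK293 cells co-transfected with human β-arrestin-2 nano-luciferase and mouse KOR-EGFP plasmids (1:10). After ≥16 h they were plated in phenol red-free DMEM with 10% FBS and left to adhere overnight, then serum-starved 1 h at 37 °C. Furimazine (1:50) added for 5 min at 37 °C, with a 5 min baseline. Peptide added for 5 min at 37 °C in triplicate. Luminescence read at 460 nm and EGFP fluorescence at 510 nm.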

[14] = target: Kappa-type opioid receptor (Mus musculus) (UniProt P33534); experiment: Displacement of [3H]-diprenorphine from mouse KOR expressed in HEK293 cell membranes at 100 nM by two-point binding assay; settings: Cell membrane, filed as agonist; method in brief: as §2
Mus musculus [15] = species: Mus musculus; experiment: Analgesic activity in chronic visceral hypersensitivity-induced chronic abdominal pain mouse model assessed as reduction in colonic nociceptor mechano-sensitivity at 1 uM in presence of 0.1 uM nor-BNI measured at 5 mins […]; format: functional
Method in brief: (§5)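 Ex vivo colon with attached splanchnic nerve from DNBS-induced CVH mice. Colon superfused with carbogen-gassed modified Krebs at 34 °C. Single-unit extracellular recording of nociceptor firing to 2 g von Frey probing, repeated after 5 min ring application of peptide (1 µM), with or without 5 min nor-BNI pre-incubation. Paired t-test.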

Mus musculus [16] = species: Mus musculus; experiment: Analgesic activity in chronic visceral hypersensitivity-induced chronic abdominal pain mouse model assessed as reduction in mechanical stimulation induced action potential firing of colonic nociception at 1 uM measured at 5 mins […]; format: functional; method in brief: as §5
[17] = Toxicity in mouse assessed as […] by measuring vocalization in mouse at 5 mg/kg, ip measured at 60 mins by […]; format: organism-based; settings: in vivo, 1 h

CC[C@H](C)[C@H](NC(=O)[C@H](CCCN=C(N)N)NC(=O)[C@H](CCCN=C(N)N)NC(=O)[C@H](CC(C)C)NC(=O)[C@H](Cc1ccccc1)NC(=O)CNC(=O)CNC(=O)[C@@H](N)Cc1ccc(O)cc1)C(=O)N[C@@H](CCCN=C(N)N)C(=O)N1CCC[C@H]1C(=O)N[C@@H](CCCCN)C(=O)N[C@@H](CC(C)C)C(=O)N[C@@H](CCCCN)C(N)=O
half-life [1]: < 15 min | Emax [2]: 100%

CC[C@H](C)[C@@H]1NC(=O)[C@@H]2CCCN2C(=O)[C@@H]2CCCN2C(=O)[C@H]([C@@H](C)CC)NC(=O)[C@H](CO)NC(=O)[C@H](CCCCN)NC(=O)[C@H]([C@@H](C)O)NC(=O)[C@@H]2CSSC[C@H](NC1=O)C(=O)N[C@@H](Cc1ccccc1)C(=O)N1CCC[C@H]1C(=O)N[C@@H](CC(=O)O)C(=O)NCC(=O)N[C@@H](CCCNC(=N)N)C(=O)N2
Ki [3]: > 30 µM

CC[C@H](C)[C@@H]1NC(=O)[C@H](CCCNC(=N)N)NC(=O)[C@H](CCCNC(=N)N)NC(=O)[C@H](CC(C)C)NC(=O)[C@H](Cc2ccccc2)NC(=O)CNC(=O)CNC(=O)[C@H](Cc2ccc(O)cc2)NC(=O)[C@@H]2CSSC[C@H](NC1=O)C(=O)N[C@@H](Cc1ccccc1)C(=O)N1CCC[C@H]1C(=O)N[C@@H](CC(=O)O)C(=O)NCC(=O)N[C@@H](CCCNC(=N)N)C(=O)N2
Ki ([3]; hek293): 3.2 µM | EC50 ([4]; hek293): 1.4 µM

Oc1ccc2c3c1O[C@H]1c4[nH]c5c(c4C[C@@]4(O)[C@@H](C2)N(CC2CC2)CC[C@]314)C[C@@]1(O)[C@H]2Cc3ccc(O)c4c3[C@@]1(CCN2CC1CC1)[C@H]5O4
Activity (Mus musculus [5]): inactive

CC[C@H](C)[C@@H]1NC(=O)[C@@H]2CCCN2C(=O)[C@@H]2CCCN2C(=O)[C@H]([C@@H](C)CC)NC(=O)[C@H](CO)NC(=O)[C@H](C)NC(=O)[C@H]([C@@H](C)O)NC(=O)[C@@H]2CSSC[C@H](NC1=O)C(=O)N[C@@H](Cc1ccc(O)cc1)C(=O)NCC(=O)NCC(=O)N[C@@H](Cc1ccccc1)C(=O)N[C@@H](CCCNC(=N)N)C(=O)N2 (cyclo(ASIPPICYGGFRCT); disulfide 7-13)
Ki ([3]; hek293): > 10 µM

CC[C@H](C)[C@@H]1NC(=O)[C@@H]2CCCN2C(=O)[C@@H]2CCCN2C(=O)[C@H]([C@@H](C)CC)NC(=O)[C@H](CO)NC(=O)[C@H](C)NC(=O)[C@H]([C@@H](C)O)NC(=O)[C@@H]2CSSC[C@H](NC1=O)C(=O)N[C@H](Cc1ccccc1)C(=O)N[C@H](Cc1ccccc1)C(=O)N[C@H](CC(C)C)C(=O)N[C@H](CCCCN)C(=O)N[C@@H](CCCNC(=N)N)C(=O)N2 (cyclo(ASIPPIC[dF][dF][dL][dK]RCT); disulfide 7-13)
Ki ([3]; hek293): > 10 µM

CCCC[C@H]1NC(=O)[C@@H](Cc2ccccc2)NC(=O)[C@@H](Cc2ccccc2)NC(=O)[C@@H]2CSSC[C@H](NC(=O)[C@H](CCCNC(=N)N)NC(=O)[C@@H](CCCNC(=N)N)NC1=O)C(=O)N[C@@H]([C@@H](C)O)C(=O)N[C@@H](C)C(=O)N[C@@H](CO)C(=O)N[C@@H]([C@@H](C)CC)C(=O)N1CCC[C@H]1C(=O)N1CCC[C@H]1C(=O)N[C@@H]([C@@H](C)CC)C(=O)N2 (cyclo(ASIPPIC[dF][dF][dNle][dR]RCT); disulfide 7-13)
Ki ([3]; hek293): > 10 µM

CC[C@H](C)[C@@H]1NC(=O)[C@@H]2CCCN2C(=O)[C@H](Cc2ccccc2)NC(=O)CNC(=O)CNC(=O)[C@H](Cc2ccc(O)cc2)NC(=O)[C@H]([C@@H](C)O)NC(=O)[C@@H]2CSSC[C@H](NC1=O)C(=O)N[C@@H](Cc1ccccc1)C(=O)N1CCC[C@H]1C(=O)N[C@@H](CC(=O)O)C(=O)NCC(=O)N[C@@H](CCCNC(=N)N)C(=O)N2 (cyclo(CFPDGRCTYGGFPI); disulfide 1-7)
Ki ([3]; hek293): > 10 µM

CC[C@H](C)[C@@H]1NC(=O)[C@@H]2CSSC[C@H](NC(=O)[C@H](CCCCN)NC(=O)[C@H](CC(C)C)NC(=O)[C@H](CCCCN)NC(=O)[C@@H]3CCCN3C(=O)[C@H](CCCNC(=N)N)NC1=O)C(=O)N[C@@H](Cc1ccc(O)cc1)C(=O)NCC(=O)NCC(=O)N[C@@H](Cc1ccccc1)C(=O)N[C@@H](CC(C)C)C(=O)N[C@@H](CCCNC(=N)N)C(=O)N[C@@H](CCCNC(=N)N)C(=O)N2 (cyclo(CIRPKLKCYGGFLRR); disulfide 1-8)
Activity (Mus musculus [6]): Non-Toxic | Activity [7]: Active | Activity [8]: Non-Toxic | Activity [9]: Non-Toxic | Ki [3]: 0.021 µM | Ki (Mu-type opioid receptor): > 10 µM | Activity [10]: Non-Toxic | Activity (Mus musculus [11]): Active | Ki [12]: > 10 µM | EC50 [13]: 1.4 µM | Activity [14]: Active | Activity (Mus musculus [15]): Active | Activity (Mus musculus [16]): Active | EC50 [4]: 0.045 µM | Activity [17]: Non-Toxic
